The source of these data is ChEMBL document CHEMBL4393708, “Pyridinylimidazoles as dual glycogen synthase kinase 3β/p38α mitogen-activated protein kinase inhibitors” (Eur J Med Chem, 2019).

Each structure is given as a SMILES string. In brackets after ≈: the same amount, converted by molar mass.

In one data set the target is Cytochrome P450 2C19 (Homo sapiens, UniProt P33261). The experiment in a line: Inhibition of human recombinant CYP2C19 expressed in baculovirus infected insect cells using EOMCC as substrate in presence of NADPH by fluorimetric analysis relative to control. The class given is ADME. Conditions: recombinant enzyme.
For data set [1], the target named is Aurora kinase A (Homo sapiens) (UniProt O14965). The experiment in a line: Inhibition of recombinant human Aurora A at 1 uM using Ulight-RRRSLLE substrate incubated for 15 mins in presence of ATP by LANCE assay relative to control. Background: TR-FRET usually uses a lanthanide donor and a delayed reading to cut background.
Data set [2] has as its target Calcium/calmodulin-dependent protein kinase type II subunit alpha (Homo sapiens) (UniProt Q9UQM7). The experiment in a line: Inhibition of human recombinant CAMKA2A at 1 uM using Ulight-CGSGSGRPRTSSFAEG as substrate measured after 30 mins by LANCE assay relative to control. The method, boiled down:
(§1)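 Kinase panel run by an outside provider (Eurofins Cerep) in a LANCE assay, single test concentration of 1 µM, results as percent inhibition.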

Data set [3] deals with Fibroblast growth factor receptor 1 (Homo sapiens) (UniProt P11362). The experiment in a line: Inhibition of human recombinant FGFR at 1 uM using Ulight-CAGAGAIETDKEYYTVKD as substrate measured after 60 mins in presence of ATP by LANCE assay relative to control. The method in brief:
as §1

Data set [4] addresses Tyrosine-protein kinase ABL1 (Homo sapiens) (UniProt P00519). The experiment in a line: Inhibition of recombinant human ABL1 at 1 uM using Ulight-TK peptide as substrate measured after 30 mins in presence of ATP by LANCE assay relative to control.
The target of data set [5] is Serine/threonine-protein kinase PLK1 (Homo sapiens) (UniProt P53350). The experiment in a line: Inhibition of human recombinant PLK1 at 1 uM using Ulight-FLGFTYVAP as substrate measured after 60 mins in presence of ATP by LANCE assay relative to control. The method, boiled down: as §1
For the next data set, the target named is CYP2C9 (Homo sapiens, UniProt P11712). The experiment in a line: Inhibition of human recombinant CYP2C9 expressed in baculovirus infected insect cells using OOMR as substrate at 10 uM in presence of NADPH by fluorimetric analysis relative to control. Format: ADME. The note with it: probe OOMR.
The nature of data set [6]: Metabolic stability in human liver microsomes assessed as parent compound remaining after 240 mins by LC-MS analysis relative to control. Format: ADME, Microsome. The note with it: read-out: Stability. (In general: Liver microsomes are a subcellular fraction often used to study metabolism.)
The target in data set [7] is Fibroblast growth factor receptor 2 (Homo sapiens) (UniProt P21802). The experiment in a line: Inhibition of human recombinant FGFR2 at 1 uM using Ulight-CAGAGAIETDKEYYTVKD as substrate measured after 15 mins in presence of ATP by LANCE assay relative to control. The method, boiled down: as §1
The target in data set [8] is Ephrin type-A receptor 3 (Homo sapiens) (UniProt P29320). The experiment in a line: Inhibition of human recombinant EPHA3 at 1 uM using Ulight-TK peptide as substrate measured after 60 mins in presence of ATP by LANCE assay relative to control. The method, boiled down:
as §1

In data set [9] the target is Proto-oncogene tyrosine-protein kinase Src (Homo sapiens) (UniProt P12931). The experiment in a line: Inhibition of human recombinant SRC at 1 uM using Ulight-Poly GAT[EAY(1:1:1)]n as substrate measured after 10 mins in presence of ATP by LANCE assay relative to control. The method in brief: as §1
The target of data set [10] is Interleukin-1 receptor-associated kinase 4 (Homo sapiens) (UniProt Q9NWZ3). The experiment in a line: Inhibition of human recombinant IRAK4 at 1 uM using Ulight-FLGFTYVAP as substrate measured after 90 mins in presence of ATP by LANCE assay relative to control. The method, boiled down:
as §1

The nature of data set [11]: Plasma clearance in RjOrl:Swiss CD-1 mouse at 10 mg/kg, iv administered as single dose measured after 10 mins by LC-MS analysis. The class given is ADME, organism-based. The method, boiled down:
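Adult male mice received a single 10 mg/kg intravenous injection. Plasma was sampled at 10, 30 and 120 min after dosing. Samples were prepared and analyzed by LC-MS.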

Data set [12] is described as follows: Solubility of the compound in PBS buffer at pH 7.8 after 1 hr by HPLC analysis. Format: physicochemical.
A further data set concerns the target hERG (KCNH2) (Homo sapiens, UniProt Q12809). The experiment in a line: Inhibition of tracer Red binding to human ERG expressed in membranes at 10 uM after 4 hrs by fluorescence polarization assay relative to control. Conditions: membranes expressing human ERG, probe tracer Red. On the technique in general: Fluorescence polarisation rises when a labelled molecule tumbles more slowly, as on binding a larger partner.

Data set [13] deals with T1, Glycogen synthase kinase-3 beta (Homo sapiens, UniProt P49841). The experiment in a line: Competitive inhibition of human recombinant full length GSK3beta using YRRAAVPPSPSLSRHSSPHQ(pS)EDEEE as substrate preincubated with enzyme for 10 mins followed by substrate and 500 uM ATP addition measured after 60 mins by ADP-Glo luminescence assay. The method in brief: (§2)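 Recombinant human GSK3β at 0.58 ng/µL with 0.2 µg/µL substrate G50-58; ATP at 25 µM, 100 µM or 500 µM, each as its line states. Compounds in serial dilutions were preincubated with kinase for 10 min at rt. Substrate/ATP was then added and the reaction ran 60 min at rt. ADP-Glo reagent 60 min, detection reagent 30 min, then luminescence read (500 ms integration).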

In data set [14] the target is Serine/threonine-protein kinase PAK 2 (Homo sapiens) (UniProt Q13177). The experiment in a line: Inhibition of human recombinant PAK2 at 1 uM using Ulight-RRRSLLE as substrate measured after 60 mins in presence of ATP by LANCE assay relative to control. The method in brief: as §1
The target in data set [15] is Serine/threonine-protein kinase pim-2 (Homo sapiens) (UniProt Q9P1W9). The experiment in a line: Inhibition of human recombinant PIM2 at 1 uM using CREBtide as substrate measured after 60 mins in presence of ATP by LANCE assay relative to control. The method in brief: as §1
Data set [16] addresses T1, Glycogen synthase kinase-3 beta. The experiment in a line: Competitive inhibition of human recombinant full length GSK3beta using YRRAAVPPSPSLSRHSSPHQ(pS)EDEEE as substrate preincubated with enzyme for 10 mins followed by substrate and 100 uM ATP addition measured after 60 mins by ADP-Glo luminescence assay. The method in brief:
as §2

Data set [17] concerns the target Inhibitor of nuclear factor kappa-B kinase subunit alpha (Homo sapiens) (UniProt O15111). The experiment in a line: Inhibition of human recombinant IKKalpha at 1 uM using Ulight-IKappaB-alpha as substrate measured after 30 mins in presence of ATP by LANCE assay relative to control. The method in brief:
as §1

Data set [18] in a line: Metabolic stability in human liver microsomes assessed as parent compound remaining after 120 mins by LC-MS analysis relative to control. Format: ADME, Microsome. Conditions: read-out: Stability.
In data set [19] the target is Serine/threonine-protein kinase Chk2 (Homo sapiens) (UniProt O96017). The experiment in a line: Inhibition of human recombinant CHK2 at 1 uM using CREBtide as substrate incubated for 15 mins in presence of ATP by LANCE assay relative to control. The method in brief:
as §1

Data set [20] concerns the target Mitogen-activated protein kinase 14 (Homo sapiens, UniProt Q16539). The experiment in a line: Inhibition of human recombinant SAPK2A at 1 uM using Ulight-CFFKNIVTPRTPPPSQGK-amide as substrate measured after 30 mins in presence of ATP by LANCE assay relative to control. The method, boiled down:
as §1

Data set [21] deals with Rho-associated protein kinase 1 (Homo sapiens) (UniProt Q13464). The experiment in a line: Inhibition of human recombinant ROCK1 at 1 uM using Ulight-RRRSLLE as substrate measured after 20 mins in presence of ATP by LANCE assay relative to control. The method in brief:
as §1

T1 sequence (P49841 whole entry): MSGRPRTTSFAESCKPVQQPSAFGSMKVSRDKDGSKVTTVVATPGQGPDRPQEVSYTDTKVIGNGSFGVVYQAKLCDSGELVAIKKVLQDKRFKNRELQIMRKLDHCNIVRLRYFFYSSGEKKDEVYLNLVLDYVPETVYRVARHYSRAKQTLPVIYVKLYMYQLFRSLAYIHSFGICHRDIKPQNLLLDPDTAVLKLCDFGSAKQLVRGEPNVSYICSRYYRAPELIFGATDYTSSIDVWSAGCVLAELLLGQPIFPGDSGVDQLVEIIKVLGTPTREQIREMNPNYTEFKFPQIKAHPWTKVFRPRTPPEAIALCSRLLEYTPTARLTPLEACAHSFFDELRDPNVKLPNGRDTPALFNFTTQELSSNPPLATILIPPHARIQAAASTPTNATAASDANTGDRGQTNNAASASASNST
Chain of Serine/threonine-protein kinase Chk2 (Homo sapiens) (O96017 whole entry): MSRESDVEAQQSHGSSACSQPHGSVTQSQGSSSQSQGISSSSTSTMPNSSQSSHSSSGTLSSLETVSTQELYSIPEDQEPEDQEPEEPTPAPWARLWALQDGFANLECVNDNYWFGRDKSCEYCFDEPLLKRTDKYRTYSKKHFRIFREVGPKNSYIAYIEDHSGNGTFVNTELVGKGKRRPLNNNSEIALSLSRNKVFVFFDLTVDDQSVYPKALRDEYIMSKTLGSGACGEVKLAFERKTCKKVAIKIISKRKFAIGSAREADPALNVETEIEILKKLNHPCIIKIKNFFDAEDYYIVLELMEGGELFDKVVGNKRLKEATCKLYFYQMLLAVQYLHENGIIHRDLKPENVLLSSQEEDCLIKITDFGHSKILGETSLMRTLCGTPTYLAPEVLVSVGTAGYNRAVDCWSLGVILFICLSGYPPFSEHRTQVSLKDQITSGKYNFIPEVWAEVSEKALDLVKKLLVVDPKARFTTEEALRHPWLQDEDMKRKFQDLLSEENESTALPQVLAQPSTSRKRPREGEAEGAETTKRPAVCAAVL
Chain of Interleukin-1 receptor-associated kinase 4 (Homo sapiens) (Q9NWZ3 whole entry): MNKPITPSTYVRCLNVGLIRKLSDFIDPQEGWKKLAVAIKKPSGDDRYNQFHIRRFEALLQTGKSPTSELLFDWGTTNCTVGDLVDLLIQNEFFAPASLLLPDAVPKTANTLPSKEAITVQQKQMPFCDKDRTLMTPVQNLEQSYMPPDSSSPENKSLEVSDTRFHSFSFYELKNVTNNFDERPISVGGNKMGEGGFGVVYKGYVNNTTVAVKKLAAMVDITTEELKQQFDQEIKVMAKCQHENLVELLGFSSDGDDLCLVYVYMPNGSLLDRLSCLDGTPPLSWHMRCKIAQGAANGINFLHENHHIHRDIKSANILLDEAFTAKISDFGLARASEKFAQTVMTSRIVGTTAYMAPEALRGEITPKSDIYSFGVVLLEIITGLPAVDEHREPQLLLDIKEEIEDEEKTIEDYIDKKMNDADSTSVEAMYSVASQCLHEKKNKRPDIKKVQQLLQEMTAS
Chain of Aurora kinase A (Homo sapiens) (O14965 whole entry): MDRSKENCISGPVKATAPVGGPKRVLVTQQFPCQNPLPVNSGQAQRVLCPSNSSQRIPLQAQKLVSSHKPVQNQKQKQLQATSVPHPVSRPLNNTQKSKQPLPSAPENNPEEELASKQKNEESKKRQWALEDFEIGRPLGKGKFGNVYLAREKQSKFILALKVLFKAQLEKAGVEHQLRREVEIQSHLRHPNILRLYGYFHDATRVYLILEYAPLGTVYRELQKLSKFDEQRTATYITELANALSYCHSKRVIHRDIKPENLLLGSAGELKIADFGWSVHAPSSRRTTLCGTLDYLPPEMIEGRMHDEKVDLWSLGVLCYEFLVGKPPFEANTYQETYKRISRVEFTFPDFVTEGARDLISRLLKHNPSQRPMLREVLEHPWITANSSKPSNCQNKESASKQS
Chain of CYP2C9 (P11712 whole entry): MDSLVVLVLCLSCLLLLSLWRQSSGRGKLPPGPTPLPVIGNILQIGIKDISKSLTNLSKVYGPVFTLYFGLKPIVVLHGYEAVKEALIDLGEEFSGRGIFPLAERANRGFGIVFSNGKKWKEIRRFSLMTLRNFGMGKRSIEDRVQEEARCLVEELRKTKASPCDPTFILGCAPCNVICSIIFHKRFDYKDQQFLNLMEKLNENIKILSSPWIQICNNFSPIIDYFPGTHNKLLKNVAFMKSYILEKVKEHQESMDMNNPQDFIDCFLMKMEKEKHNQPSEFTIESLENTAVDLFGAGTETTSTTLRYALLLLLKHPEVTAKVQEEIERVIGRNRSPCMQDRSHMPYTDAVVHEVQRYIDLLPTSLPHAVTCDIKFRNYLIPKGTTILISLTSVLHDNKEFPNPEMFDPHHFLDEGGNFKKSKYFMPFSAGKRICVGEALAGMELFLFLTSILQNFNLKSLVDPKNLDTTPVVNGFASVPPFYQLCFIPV
Chain of Rho-associated protein kinase 1 (Homo sapiens) (Q13464 2-1354 limits assumed): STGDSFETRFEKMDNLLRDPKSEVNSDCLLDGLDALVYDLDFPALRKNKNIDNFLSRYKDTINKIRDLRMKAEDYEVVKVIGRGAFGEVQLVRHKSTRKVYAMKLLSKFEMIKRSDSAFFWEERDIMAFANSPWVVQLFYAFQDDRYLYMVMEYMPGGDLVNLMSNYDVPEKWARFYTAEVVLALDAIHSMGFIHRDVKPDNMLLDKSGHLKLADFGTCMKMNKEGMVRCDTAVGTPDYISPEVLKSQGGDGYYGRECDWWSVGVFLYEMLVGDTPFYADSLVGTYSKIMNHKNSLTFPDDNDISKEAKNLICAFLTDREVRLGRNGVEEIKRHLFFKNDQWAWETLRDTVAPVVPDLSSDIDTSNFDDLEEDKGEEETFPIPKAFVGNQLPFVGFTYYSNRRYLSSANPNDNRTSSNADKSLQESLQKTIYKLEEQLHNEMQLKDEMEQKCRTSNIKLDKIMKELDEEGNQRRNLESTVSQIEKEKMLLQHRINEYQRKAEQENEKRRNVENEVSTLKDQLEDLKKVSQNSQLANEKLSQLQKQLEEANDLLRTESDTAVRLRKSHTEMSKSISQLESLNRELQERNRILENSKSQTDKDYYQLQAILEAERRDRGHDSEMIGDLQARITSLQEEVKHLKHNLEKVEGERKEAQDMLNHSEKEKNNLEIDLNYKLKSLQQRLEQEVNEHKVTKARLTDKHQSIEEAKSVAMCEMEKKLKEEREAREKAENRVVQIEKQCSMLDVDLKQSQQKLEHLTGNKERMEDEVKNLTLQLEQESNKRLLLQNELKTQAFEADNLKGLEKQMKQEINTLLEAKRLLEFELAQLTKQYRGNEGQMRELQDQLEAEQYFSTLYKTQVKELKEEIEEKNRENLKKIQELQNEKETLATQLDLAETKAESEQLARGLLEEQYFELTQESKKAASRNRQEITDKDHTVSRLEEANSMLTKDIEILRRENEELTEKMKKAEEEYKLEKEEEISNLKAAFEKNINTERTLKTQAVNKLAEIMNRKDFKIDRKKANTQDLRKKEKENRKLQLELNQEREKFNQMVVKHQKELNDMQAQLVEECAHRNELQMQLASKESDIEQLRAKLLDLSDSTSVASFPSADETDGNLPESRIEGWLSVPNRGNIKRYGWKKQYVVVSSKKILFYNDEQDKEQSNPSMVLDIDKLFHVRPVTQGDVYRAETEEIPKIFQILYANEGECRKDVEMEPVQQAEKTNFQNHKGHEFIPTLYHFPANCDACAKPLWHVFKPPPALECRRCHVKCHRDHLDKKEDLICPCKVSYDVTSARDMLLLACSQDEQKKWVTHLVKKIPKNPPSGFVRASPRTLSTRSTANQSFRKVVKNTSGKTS
Chain of Serine/threonine-protein kinase PLK1 (Homo sapiens) (P53350 whole entry): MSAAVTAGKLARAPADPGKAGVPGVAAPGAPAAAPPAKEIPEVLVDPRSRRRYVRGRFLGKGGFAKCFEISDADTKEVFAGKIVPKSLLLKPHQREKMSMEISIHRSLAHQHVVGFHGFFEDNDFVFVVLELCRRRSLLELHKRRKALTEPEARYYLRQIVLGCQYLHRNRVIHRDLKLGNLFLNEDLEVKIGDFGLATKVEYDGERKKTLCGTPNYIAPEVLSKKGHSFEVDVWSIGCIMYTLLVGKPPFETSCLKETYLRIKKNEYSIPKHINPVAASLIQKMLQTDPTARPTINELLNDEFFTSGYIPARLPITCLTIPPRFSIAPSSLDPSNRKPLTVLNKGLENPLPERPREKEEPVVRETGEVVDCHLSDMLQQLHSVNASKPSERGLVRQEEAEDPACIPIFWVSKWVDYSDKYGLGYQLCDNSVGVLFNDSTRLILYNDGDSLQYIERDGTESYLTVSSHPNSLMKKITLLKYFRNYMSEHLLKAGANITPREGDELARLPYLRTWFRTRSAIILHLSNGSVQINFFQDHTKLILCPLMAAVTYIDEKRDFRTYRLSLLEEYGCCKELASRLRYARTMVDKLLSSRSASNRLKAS
Chain of Proto-oncogene tyrosine-protein kinase Src (Homo sapiens) (P12931 2-536 limits assumed): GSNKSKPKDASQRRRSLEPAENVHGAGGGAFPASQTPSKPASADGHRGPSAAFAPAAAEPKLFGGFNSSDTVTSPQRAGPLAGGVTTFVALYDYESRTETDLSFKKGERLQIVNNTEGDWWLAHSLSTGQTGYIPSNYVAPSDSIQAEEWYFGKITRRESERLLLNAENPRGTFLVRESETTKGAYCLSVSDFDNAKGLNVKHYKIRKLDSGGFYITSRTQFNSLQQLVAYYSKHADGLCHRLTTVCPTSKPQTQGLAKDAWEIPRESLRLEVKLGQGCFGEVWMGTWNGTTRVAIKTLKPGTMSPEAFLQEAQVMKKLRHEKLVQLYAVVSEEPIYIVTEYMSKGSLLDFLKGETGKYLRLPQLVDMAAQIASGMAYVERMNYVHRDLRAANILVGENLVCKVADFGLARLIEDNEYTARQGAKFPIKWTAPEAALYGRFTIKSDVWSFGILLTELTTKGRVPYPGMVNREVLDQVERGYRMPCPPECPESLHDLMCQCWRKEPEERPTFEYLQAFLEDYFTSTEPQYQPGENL

For `CCc1nc(-c2ccc(F)cc2)c(-c2ccnc(NC(=O)C3CC3)c2)[nH]1`, the “inhibition (INH)” value on Cytochrome P450 2C19 stood at 81.7%. Besides, the inhibition – broadly, the relative decrease from the control value, in per cent – was 2.76% in data set [1]; -2.55% in data set [2]; 47% in data set [3]; 91.5% in data set [4]; 2.78% in [5]; 74.4% in data set [7]. The inhibition in data set [8] was 76.6%; in data set [9] it was 51.6%; in data set [10], 2.96%; in data set [14], 5.58%; in data set [15], -0.24%; in data set [17], -2.16%. Moreover, the inhibition in [19] was -9.7%; in data set [20], 93.6%; in data set [21], -8.13%. For the same compound, the inhibition at 10 µM at CYP2C9 was 83.6%. The remaining at 4 h in data set [6] came out at 98.3%. In data set [11], this compound registered a concentration at 10 min of 850 ng/mL. Moreover, the concentration in solution in [12] (solubility at 1 h) came to 155 µg/mL (≈ 442 µM). Further, the inhibition at 4 h, 10 µM at hERG (KCNH2) is 43.3%. In addition, the figures for the concentration for half-maximal inhibition (IC50) in data set [13] and in [16] were 0.492 µM and 0.108 µM, respectively. Also, in data set [18], the remaining at 2 h stood at 96.4%.
